Measured values pooled from the literature.
Protocols differ between the studies behind these lines.
Target: Ephrin type-B receptor 4 (EPHB4, Homo sapiens, UniProt P54760)
Sequence (P54760 16-987, as in one of the studies): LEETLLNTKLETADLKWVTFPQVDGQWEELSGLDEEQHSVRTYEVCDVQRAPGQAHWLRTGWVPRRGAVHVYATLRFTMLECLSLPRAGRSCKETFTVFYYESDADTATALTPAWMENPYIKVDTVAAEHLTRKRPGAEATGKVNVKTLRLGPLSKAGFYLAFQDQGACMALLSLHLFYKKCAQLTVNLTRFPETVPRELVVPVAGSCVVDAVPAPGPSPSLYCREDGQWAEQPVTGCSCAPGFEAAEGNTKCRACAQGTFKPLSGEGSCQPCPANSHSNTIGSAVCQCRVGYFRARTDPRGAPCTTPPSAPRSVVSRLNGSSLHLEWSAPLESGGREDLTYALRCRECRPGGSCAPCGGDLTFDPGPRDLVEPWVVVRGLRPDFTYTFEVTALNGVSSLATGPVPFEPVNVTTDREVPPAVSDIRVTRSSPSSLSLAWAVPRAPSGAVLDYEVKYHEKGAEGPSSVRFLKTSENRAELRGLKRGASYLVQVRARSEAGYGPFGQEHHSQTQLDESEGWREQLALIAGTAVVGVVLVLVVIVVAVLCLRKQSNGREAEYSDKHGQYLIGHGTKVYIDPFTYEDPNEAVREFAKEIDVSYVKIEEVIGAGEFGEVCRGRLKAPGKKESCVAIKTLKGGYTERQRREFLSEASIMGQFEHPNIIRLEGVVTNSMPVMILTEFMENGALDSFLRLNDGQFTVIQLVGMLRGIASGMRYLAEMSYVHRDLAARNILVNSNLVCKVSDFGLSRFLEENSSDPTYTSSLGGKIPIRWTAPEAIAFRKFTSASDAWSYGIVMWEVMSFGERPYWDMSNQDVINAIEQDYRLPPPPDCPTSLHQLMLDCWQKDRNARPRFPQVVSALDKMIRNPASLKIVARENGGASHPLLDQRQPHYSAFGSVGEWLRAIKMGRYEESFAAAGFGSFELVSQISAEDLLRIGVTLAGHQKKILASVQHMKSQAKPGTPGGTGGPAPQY

Cn1cc(-c2cc(F)cc(N3CCn4c(cc5c4CCCC5)C3=O)c2CO)cc(Nc2ccc(N3CCN(C4COC4)CC3)cn2)c1=O — inhibition (enzyme activity, inhibitor; 0.1 µM): 8%
C#Cc1n[nH]c2c(-c3cn([C@@H](C)c4ccccc4)c(=O)[nH]c3=O)cc(F)cc12 — inhibition (enzyme activity, inhibitor; 0.1 µM): 1.4%
O=c1[nH]c2ccccc2n1C1CCN(Cc2ccc(-c3[nH]c4cc5ncnc5cc4nc3-c3ccccc3)cc2)CC1 — remaining signal (cell-free assay; 0.5 µM): 96.4%
Cn1cc(-c2cccc(N3CCc4c(sc5c4CC(C)(C)C5)C3=O)c2CO)cc(Nc2ccncn2)c1=O — inhibition (enzyme activity, inhibitor; 1 µM): 0%
COc1ncccc1-c1cnn2ccc(N3CCN(C(=O)OC(C)C)CC3)nc12 — remaining binding (binding, competition with immobilised ligand; 1 µM): 100%
COc1cc(Nc2ncc(F)c(Nc3ccc4c(n3)NC(=O)C(C)(C)O4)n2)cc(OC)c1OC — inhibition (binding, competition with immobilised ligand; 10 µM): 50%
Cn1cncc1[C@](O)(COc1ccc(C#N)cc1-c1ccc(OC(F)(F)F)cc1)c1ccc(C#N)cc1 — remaining binding (cell-free assay, competition with immobilised ligand; 1 µM): 98%
C#Cc1n[nH]c2c(-c3cn([C@@H](C)c4ccccn4)c(=O)[nH]c3=O)cc(F)cc12 — inhibition (enzyme activity, inhibitor; 0.1 µM): 5.5%
Cc1nn(C)cc1-c1nc2c(N3CCN(Cc4ccc(Cl)cc4)CC3)c(Cl)cnc2[nH]1 — remaining binding (binding, competition with immobilised ligand; 1 µM): 100%
N#CC1(c2ccccn2)CCN(Cc2cc(C(=O)O)c(=O)n3ccccc23)CC1 — remaining binding (cell-free assay, competition with immobilised ligand; 1 µM): 83%
